We go through four molecules from ChEMBL document CHEMBL3351240, “Antinociceptive properties of physalins from Physalis angulata” (J Nat Prod, 2014).

For data set [1], the system named is Mus musculus. Put plainly: Antinociceptive activity in Swiss Webster mouse assessed as inhibition of acetic acid-induced abdominal constrictions at 25 to 100 mg/kg, ip dosed 40 mins before acetic acid injection. Format: functional, organism-based. Conditions: Abdomen. The gist of the method: (§1)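 Male Swiss Webster mice dosed ip (5% DMSO in saline vehicle) 40 min before ip acetic acid 0.8% v/v, 10 mL/kg; writhes (abdominal contraction with hind-limb stretching) counted over 0−30 min; mean writhing score, n = 10 per group; ANOVA with Tukey.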

The test system of data set [2] is Mus musculus. Put plainly: Antinociceptive activity in Swiss Webster mouse assessed as inhibition of formalin-induced late phase pain response at 25 to 100 mg/kg, ip dosed 40 mins before formalin injection. Format: functional, organism-based. The gist of the method: (§2)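 Mice acclimated 30 min in chamber, dosed ip 40 min before sc injection of 20 μL 2.5% formalin into dorsal hind paw; licking time of injected paw scored 0−10 min (early phase) and 10−30 min (late phase); n = 7−10; ANOVA with Tukey.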

Data set [3] relates to Mus musculus. Put plainly: CNS toxicity in Swiss Webster mouse assessed as effect on motor performance at 100 mg/kg, ip after 40 mins by rotarod test. Conditions: in vivo. More on the design: dose 100 mg/kg, route intraperitoneal. Format: organism-based. The gist of the method: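 Rota-rod test: 3 cm bar at 8 rpm; mice pre-selected 24 h earlier by remaining on bar for two consecutive 120 s periods; placed on rod 40 min after ip dosing; time on bar recorded up to 120 s; n = 6; one-way ANOVA with Tukey.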
(Falling from the rotarod earlier than controls is read as motor impairment.)

Data set [4] concerns Mus musculus. Put plainly: CNS toxicity in Swiss Webster mouse assessed as effect on motor performance at 100 mg/kg, ip after 40 mins by open field test. More on the design: dose 100 mg/kg, route intraperitoneal. Conditions: in vivo. Format: organism-based. The gist of the method: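 Open-field test 40 min after ip dosing: mice placed singly in 40 × 60 × 50 cm box with 12 floor squares; squares crossed with all four paws counted over 3 min; n = 6; one-way ANOVA with Tukey.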

The subject of data set [5] is Mus musculus. Put plainly: Antiinflammatory activity in Swiss Webster mouse assessed as reduction in hyperalgesia at 100 mg/kg, ip dosed 40 mins before CFA injection and measured 2 to 6 hrs post CFA stimulus. Format: functional, organism-based. More on the design: dose 100 mg/kg. The gist of the method: (§3)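 Male Swiss Webster mice (22−28 g) given drug ip in 5% DMSO/saline (dexamethasone in 10% ethanol/saline) 40 min before 20 μL CFA (1 mg/mL heat-killed M. tuberculosis in paraffin oil/mannide monooleate) sc into right hind paw plantar region. Mechanical threshold by von Frey filaments, up−down method, at 2, 4 and 6 h; n = 6; two-way ANOVA with Bonferroni.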

Data set [6] has as its system Mus musculus. Put plainly: Antiinflammatory activity in Swiss Webster mouse assessed as reduction in paw edema at 100 mg/kg, ip dosed 40 mins before CFA injection and measured 2 hrs post CFA stimulus. More on the design: dose 100 mg/kg. Format: functional, organism-based. The gist of the method: (§4)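 Male Swiss Webster mice, ip pretreatment in 5% DMSO/saline 40 min before intraplantar CFA (20 μL, 1 mg/mL heat-killed M. tuberculosis). Paw volume measured by plethysmometer before and 2, 4, 6 h after CFA; edema expressed as percent increase in paw volume; n = 6 mice/group; two-way ANOVA with Bonferroni.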

Data set [7] relates to Mus musculus. Put plainly: Antinociceptive activity in Swiss Webster mouse assessed as increase in reaction time at 100 mg/kg, ip measured after 3 hrs by tail flick test. More on the design: dose 100 mg/kg. Format: functional, organism-based. The gist of the method: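 Mice habituated to restraint cylinder 20 min/day for 5 days; distal 2 cm of tail immersed in 48 ± 0.5 °C water; tail withdrawal latency measured before and after ip dosing (5% DMSO/saline vehicle); 10 s cutoff; n = 6; two-way ANOVA with Bonferroni.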
For orientation: Thermal pain tests record how soon the animal reacts.

Data set [8] deals with Mus musculus. Description: Antiinflammatory activity in Swiss Webster mouse assessed as reduction in paw edema at 100 mg/kg, ip dosed 40 mins before CFA injection and measured 2 to 6 hrs post CFA stimulus. Format: functional, organism-based. Further details: dose 100 mg/kg. The gist of the method:
as §4

Data set [9] deals with Mus musculus. Description: Antinociceptive activity in Swiss Webster mouse assessed as increase in latency time at 100 mg/kg, ip measured after 0.5 hrs by hot plate test. Format: functional, organism-based. More on the design: dose 100 mg/kg. The gist of the method: (§5)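 Hot plate held at 55 ± 1 °C; male Swiss Webster mice; reaction time to hind paw licking or jumping recorded before and after ip dosing (vehicle 5% DMSO in saline); data as difference from baseline; 10 s cutoff; n = 6; two-way ANOVA with Bonferroni.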

Data set [10] relates to Mus musculus. Description: Antinociceptive activity in Swiss Webster mouse assessed as inhibition of acetic acid-induced abdominal constrictions at 25 mg/kg, ip dosed 40 mins before acetic acid injection. The note with it: Abdomen. Format: functional, organism-based. More on the design: dose 25 mg/kg. The gist of the method:
as §1

Data set [11] relates to Mus musculus. Put plainly: Antinociceptive activity in Swiss Webster mouse assessed as inhibition of formalin-induced late phase pain response at 50 to 100 mg/kg, ip dosed 40 mins before formalin injection. Format: functional, organism-based. The gist of the method: as §2
In data set [12] the test system is Mus musculus. Description: Antinociceptive activity in Swiss Webster mouse assessed as inhibition of formalin-induced early phase pain response at 50 to 100 mg/kg, ip dosed 40 mins before formalin injection. Format: functional, organism-based. The gist of the method:
as §2

Data set [13] relates to Mus musculus. Put plainly: Antiinflammatory activity in Swiss Webster mouse assessed as reduction in hyperalgesia at 100 mg/kg, ip dosed 40 mins before CFA injection and measured 2 hrs post CFA stimulus. Format: functional, organism-based. More on the design: dose 100 mg/kg. The gist of the method:
as §3

For data set [14], the system named is Mus musculus. Put plainly: Antiinflammatory activity in Swiss Webster mouse assessed as reduction in hyperalgesia at 100 mg/kg, ip dosed 40 mins before CFA injection and measured 4 to 6 hrs post CFA stimulus. Further details: dose 100 mg/kg. Format: functional, organism-based. The gist of the method:
as §3

Data set [15] concerns Mus musculus. Description: Antiinflammatory activity in Swiss Webster mouse assessed as reduction in paw edema at 50 to 100 mg/kg, ip dosed 40 mins before CFA injection and measured 2 to 4 hrs post CFA stimulus. Format: functional, organism-based. The gist of the method:
as §4

In data set [16] the test system is Mus musculus. Description: Reduction in TNFalpha level in Swiss Webster mouse 100 mg/kg, ip dosed 40 mins before CFA injection and measured 3 hrs post CFA stimulus by ELISA method. Format: functional, organism-based. Further details: dose 100 mg/kg. The note with it: at 100 mg/kg. The gist of the method:
(§6)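 Mice dosed ip 40 min before intraplantar CFA; paw skin removed under terminal halothane anesthesia; proteins extracted at 100 mg tissue/mL PBS with 0.4 M NaCl, 0.05% Tween 20 and protease inhibitors; centrifuged 3000g for 10 min; supernatant IL-1β or TNF-α measured by ELISA as pg/mL; n = 6.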

For data set [17], the system named is Mus musculus. Put plainly: Reduction in IL1-beta level in Swiss Webster mouse 100 mg/kg, ip dosed 40 mins before CFA injection and measured 3 hrs post CFA stimulus by ELISA method. Format: functional, organism-based. Further details: dose 100 mg/kg. Conditions: at 100 mg/kg. The gist of the method:
as §6
For orientation: ELISA stands for enzyme-linked immunosorbent assay.

Data set [18] concerns Mus musculus. Put plainly: Antinociceptive activity in Swiss Webster mouse assessed as increase in latency time at 100 mg/kg, ip measured after 0.5 to 2 hrs by hot plate test. Format: functional, organism-based. More on the design: dose 100 mg/kg. The gist of the method: as §5
Data set [19] concerns Mus musculus. Put plainly: Antinociceptive activity in Swiss Webster mouse assessed as inhibition of formalin-induced late phase pain response at 50 mg/kg, ip dosed 40 mins before formalin injection. Format: functional, organism-based. More on the design: dose 50 mg/kg. The gist of the method:
as §2

Data set [20] has as its system Mus musculus. Put plainly: Antinociceptive activity in Swiss Webster mouse assessed as inhibition of formalin-induced early phase pain response at 50 mg/kg, ip dosed 40 mins before formalin injection. Format: functional, organism-based. More on the design: dose 50 mg/kg. The gist of the method: as §2

The structures appear in SMILES notation. Calls of active or inactive are those of the source.

As for `C[C@]12C(=O)C=CCC1=CC[C@@H]1[C@@H]2CC[C@]2(O)C(=O)O[C@@]3(C)[C@H]4C[C@]5(C)[C@@H](CO[C@@]16O[C@@]32[C@H]5C6=O)C(=O)O4` [PHYSALIN B], the inhibition entry in the data set with Mus musculus [1] was “Dose-dependent effect”. For the same molecule, the inhibition entry in the data set on Mus musculus [2] and in the data set on Mus musculus [6] was “Active” each time. The Activity entry with Mus musculus [3] and with Mus musculus [4] was “Non-toxic” throughout. For the same molecule, the inhibition entry in the data set with Mus musculus [5] is “inactive”. The result in the data set with Mus musculus [7] was Active.
With `C[C@@]12C[C@H]3OC(=O)[C@@H]1CO[C@@]14O[C@]5([C@H]2C1=O)[C@@](O)(CC[C@H]1[C@H]4C[C@@H](O)[C@@]2(O)CC=CC(=O)[C@]12C)C(=O)O[C@@]35C` [PHYSALIN D], in the data set on Mus musculus [1], the inhibition entry was “Dose-dependent effect”. For the same molecule, the inhibition result with Mus musculus [2] is “Active”. The Activity entry with Mus musculus [3] and in the data set on Mus musculus [4] was “Non-toxic” throughout. The inhibition result with Mus musculus [5] and with Mus musculus [8] was “inactive” throughout. Moreover, the outcome with Mus musculus [9] was Active.
For the molecule `C[C@@]12C[C@H]3OC(=O)[C@@H]1CO[C@]14O[C@]5([C@H]2C1=O)[C@@](O)(CC[C@H]1[C@H]4C[C@H]2O[C@]24CC=CC(=O)[C@]14C)C(=O)O[C@@]35C` [PHYSALIN F], the inhibition entry with Mus musculus [10], with Mus musculus [11], in the data set with Mus musculus [12], with Mus musculus [13], in the data set on Mus musculus [15] and in the data set with Mus musculus [16] was “Active” throughout. The Activity result in the data set with Mus musculus [3] and with Mus musculus [4] was “Non-toxic” each time. Moreover, the inhibition entry in the data set on Mus musculus [14] and with Mus musculus [17] was “inactive” in each case. Also, the result with Mus musculus [7] and in the data set with Mus musculus [18] was Active.
On to `C[C@]12C(=O)C=CC=C1[C@@H](O)C[C@@H]1[C@@H]2CC[C@@]2(O)C(=O)O[C@@]3(C)[C@H]4C[C@]5(C)[C@@H](CO[C@@]16O[C@]23[C@H]5C6=O)C(=O)O4` [PHYSALIN G], for which, in the data set on Mus musculus [1], the inhibition result was “Dose-dependent effect”. Also, the inhibition result in the data set on Mus musculus [19] and in the data set on Mus musculus [20] was “Active” each time. Also, the Activity result in the data set on Mus musculus [3] and with Mus musculus [4] was “Non-toxic” in each case. Also, the inhibition entry in the data set on Mus musculus [5] and with Mus musculus [8] was “inactive” each time. Besides, the outcome in the data set on Mus musculus [7] and in the data set with Mus musculus [18] was Active.
